Here are results for 19 compounds from ChEMBL document CHEMBL3120144, “Design, synthesis and molecular modeling of aloe-emodin derivatives as potent xanthine oxidase inhibitors” (Eur J Med Chem, 2014).

The target of data set [1] is T1, Xanthine dehydrogenase/oxidase (Bos taurus, UniProt P80457). Put plainly: Inhibition of bovine xanthine oxidase using xanthine as substrate measured for 6 mins at 50 uM at 25 degC by spectrophotometry. The note with it: cattle, 0.1 h. In short, it runs like this:
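Xanthine substrate, 25 °C, in 50 mM K₂HPO₄ buffer at pH 7.8. Xanthine was added as an 84.8 μg/mL solution in the same buffer; this is the added solution's concentration, not the final one. Test compounds were dissolved in DMSO and added at various concentrations.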

For data set [2], the target named is T1, Xanthine dehydrogenase/oxidase. Put plainly: Inhibition of bovine xanthine oxidase using xanthine as substrate measured for 6 mins at 25 degC by spectrophotometry.
Data set [3] has the same target. Put plainly: Mixed-type inhibition of bovine xanthine oxidase using xanthine as substrate at 1.4 to 5.6 uM by Lineweaver-Burk plot. The note with it: cattle.

T1 sequence (P80457 whole entry): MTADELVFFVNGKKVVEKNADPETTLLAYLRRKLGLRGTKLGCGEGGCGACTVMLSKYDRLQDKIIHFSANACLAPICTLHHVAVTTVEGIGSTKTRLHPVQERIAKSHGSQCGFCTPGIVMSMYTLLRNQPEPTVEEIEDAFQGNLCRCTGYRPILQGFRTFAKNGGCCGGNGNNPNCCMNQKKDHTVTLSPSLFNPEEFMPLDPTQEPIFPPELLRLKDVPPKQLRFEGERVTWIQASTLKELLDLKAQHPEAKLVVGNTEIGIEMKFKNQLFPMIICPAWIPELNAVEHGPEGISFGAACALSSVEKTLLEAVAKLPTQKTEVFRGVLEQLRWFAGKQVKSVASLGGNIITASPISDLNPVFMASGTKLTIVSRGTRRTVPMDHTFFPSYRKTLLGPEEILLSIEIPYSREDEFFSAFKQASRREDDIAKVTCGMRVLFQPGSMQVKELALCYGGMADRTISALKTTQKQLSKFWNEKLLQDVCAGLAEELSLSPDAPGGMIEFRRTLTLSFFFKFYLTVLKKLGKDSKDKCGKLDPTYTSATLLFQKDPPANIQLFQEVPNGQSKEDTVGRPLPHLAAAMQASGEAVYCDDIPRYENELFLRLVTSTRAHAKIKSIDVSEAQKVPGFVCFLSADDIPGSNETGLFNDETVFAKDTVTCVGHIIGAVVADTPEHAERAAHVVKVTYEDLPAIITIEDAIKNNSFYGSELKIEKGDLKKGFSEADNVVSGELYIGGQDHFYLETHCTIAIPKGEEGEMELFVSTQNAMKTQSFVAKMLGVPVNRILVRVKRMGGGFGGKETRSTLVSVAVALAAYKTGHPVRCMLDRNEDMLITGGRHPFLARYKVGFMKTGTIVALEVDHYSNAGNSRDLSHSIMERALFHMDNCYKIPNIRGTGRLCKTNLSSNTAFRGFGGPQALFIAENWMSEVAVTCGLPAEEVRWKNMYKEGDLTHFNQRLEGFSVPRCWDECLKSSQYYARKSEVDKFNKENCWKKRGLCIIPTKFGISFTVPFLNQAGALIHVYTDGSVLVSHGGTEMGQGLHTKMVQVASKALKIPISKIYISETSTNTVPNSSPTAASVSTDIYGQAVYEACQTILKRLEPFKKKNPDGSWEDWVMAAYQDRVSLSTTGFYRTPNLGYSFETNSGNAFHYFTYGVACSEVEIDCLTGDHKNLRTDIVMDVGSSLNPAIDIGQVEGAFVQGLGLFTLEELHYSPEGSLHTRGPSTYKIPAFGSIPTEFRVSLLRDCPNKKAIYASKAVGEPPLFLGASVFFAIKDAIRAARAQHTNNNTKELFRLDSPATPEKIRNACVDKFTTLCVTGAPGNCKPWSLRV

As usually defined, the inhibition is the change of the read-out against control, counted positive when it falls. A low value points to a response near the control. `CC(=O)OC[C@H]1OC(OC(C)=O)[C@H](NC(=O)c2cc(O)c3c(c2)C(=O)c2cccc(O)c2C3=O)[C@H](OC(C)=O)[C@@H]1OC(C)=O` (stereo not given in full): the inhibition at 50 µM in data set [1] was found to be 7.2%. In the case of `COc1cccc2c1C(=O)c1c(OC)cc(CO)cc1C2=O`, the inhibition at 50 µM in data set [1] was 9.77%. The term IC50 denotes the midpoint of a concentration-inhibition curve. High values mean a need for much substance, low ones inhibition by little substance. Consider `CC(=O)OC[C@H]1OC(OC(C)=O)[C@H](/N=C/c2cc(O)c3c(c2)C(=O)c2cccc(O)c2C3=O)[C@H](OC(C)=O)[C@@H]1OC(C)=O` (stereo not given in full), for which, in data set [1], the inhibition at 50 µM is 93.4%. In data set [2], this compound gave an IC50 of 8.43 µM. In the case of `O=C(O)c1cc(O)c2c(c1)C(=O)c1cccc(O)c1C2=O` [RHEIN], in data set [1], testing at 50 µM gave an inhibition of 3.63%. Take `O=C1c2cccc(O)c2C(=O)c2c(O)cc(/C=N/c3ccccc3)cc21`: at 50 µM the inhibition in data set [1] was 94.5%. Also, half-maximal inhibition in data set [2] (IC50) required 3.87 µM.

With `C[N+](C)(C)Cc1cc(O)c2c(c1)C(=O)c1cccc(O)c1C2=O`, in data set [1], testing at 50 µM gave an inhibition of 68.8%. Besides, the IC50 in data set [2] worked out at 18.7 µM.

The compound `COc1cccc2c1C(=O)c1c(OC)cc(CCl)cc1C2=O` registered an inhibition at 50 µM in data set [1] of 14.3%.

Turning to `O=C1c2cccc(O)c2C(=O)c2c(O)cc(C[n+]3ccccc3)cc21`, in data set [1], the inhibition at 50 µM is < 10%. In data set [1], `O=Cc1cc(O)c2c(c1)C(=O)c1cccc(O)c1C2=O` gave an inhibition at 50 µM of 93.3%. Further, the “inhibition (INH)” value in data set [3] is given as “Active”; in data set [2] (cattle, 0.1 h), “Dose-dependent effect”. The compound further showed an IC50 in data set [2] of 2.79 µM. In the case of `O=C1c2cccc(O)c2C(=O)c2c(O)cc(CO)cc21` [ALOE-EMODIN], in data set [1], the inhibition at 50 µM came to 22.5%. Same read-out and setting: the value for `COc1cccc2c1C(=O)c1c(OC)cc(/C=N/N)cc1C2=O` was < 10%; that for `COc1cccc2c1C(=O)c1c(OC)cc(C[N+](C)(C)C)cc1C2=O` was < 10%; that for `COc1cccc2c1C(=O)c1c(OC)cc(C[N+](C)(C)c3ccccc3)cc1C2=O` was < 10%.

Take `COc1cccc2c1C(=O)c1c(OC)cc(C[n+]3ccccc3)cc1C2=O`: the inhibition at 50 µM in data set [1] was < 10%. Still for that read-out and setting: the value for `COc1cccc2c1C(=O)c1c(OC)cc(/C=N/c3ccccc3)cc1C2=O` was 17.5%. On the same count and under the same terms, the value for `O=C1c2cccc(O)c2C(=O)c2c(O)cc(CCl)cc21` was 18.4%; that for `C[N+](C)(Cc1cc(O)c2c(c1)C(=O)c1cccc(O)c1C2=O)c1ccccc1` was < 10%.

In data set [1], `COc1cccc2c1C(=O)c1c(OC)cc(C=O)cc1C2=O` had an inhibition at 50 µM of 36.5%.

Regarding `COc1cccc2c1C(=O)c1c(OC)cc(/C=N/O)cc1C2=O`, in data set [1], the inhibition at 50 µM is < 10%.
